Our source for the Activity values is ChEMBL document CHEMBL4321800, “Synthesis, Identification, and Structure-Activity Relationship Analysis of GATA4 and NKX2-5 Protein-Protein Interaction Modulators” (J Med Chem, 2019).

The source made the active and inactive calls. The calls are words filed in the database; no cut-off is given here. A value given as a limit tells only on which side of the number the result lay.

What all share (assay type): cell-based
The target of series [1] is Homeobox protein Nkx-2.5 (Mus musculus) (UniProt P42582). Description: Inhibition of mouse NKX2-5 expressed in Chlorocebus aethiops COS1 cells harboring 3xHA reporter gene assessed as protein-induced transcriptional activity at 10 uM after 24 hrs by luciferase reporter gene assay relative to control. Further details: scale not given: the % may be the effect or the level left. In outline:
(§1)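 COS-1 cells seeded 14 000/well and grown overnight. Transfection for 6 h in serum- and antibiotic-free medium with pGL3-3xHA reporter (100 ng/well) and pMT2-NKX2-5 (25 ng/well), Fugene 6 1:3. Compound or 0.1% DMSO vehicle for 24 h, then luciferase luminescence. Triplicate wells with Grubbs outlier removal, % of control.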
In general terms: A reporter such as luciferase makes a cellular process visible.

The target of series [2] is T1, GATA4/NKX2-5 (Mus musculus) (UniProt Q08369+P42582). The experiment in a line: Inhibition of mouse GATA4/mouse NKX2-5 protein-protein interaction expressed in Chlorocebus aethiops COS1 cells harboring 3xHA reporter gene assessed as transcriptional synergy at 10 uM after 24 hrs by luciferase reporter gene assay relative to control. Also noted: scale not given: the % may be the effect or the level left. A digest of the protocol: (§2)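 COS-1 cells seeded 14 000/well, grown overnight, then transfected for 6 h in serum- and antibiotic-free medium with pGL3-3xHA reporter (three NKX2-5 sites, 100 ng/well) plus pMT2-GATA4 and pMT2-NKX2-5 (total 50 ng/well), Fugene 6 at 1:3 DNA/reagent. Compound or 0.1% DMSO vehicle for 24 h, then luminescence read. Triplicates, Grubbs outliers removed, expressed as % of control.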

Series [3] has as its system COS-1. The experiment in a line: Induction of necrosis in Chlorocebus aethiops COS1 cells assessed as LDH release at 1 to 30 uM after 24 hrs by LDH assay relative to control. The note with it: cos-1, 24 h. A digest of the protocol:
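COS-1 cells in DMEM with 10% FBS at 37 °C, 5% CO₂, plated 10 000/well and exposed next day to 1–30 μM for 24 h. Medium samples mixed with NAD, iodonitrotetrazolium, lactate and phenazine methosulfate in 0.2 M Tris-HCl pH 8.2, 30 min at room temperature. Stopped with acetic acid, A490 read and normalized to maximal and spontaneous release.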
On the technique in general: LDH leaks from cells whose membrane has failed.

Series [4] deals with COS-1. Description: Cytotoxicity against Chlorocebus aethiops COS1 cells assessed as reduction in cell viability at 10 uM after 24 hrs by MTT assay relative to control. Particulars: cos-1, 24 h. In outline:
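COS-1 cells plated 10 000/well, exposed next day for 24 h (range 1–30 μM). Incubated with 0.5 mg/mL MTT for 2 h at 37 °C, formazan dissolved in DMSO, A550 minus A650 background. Means of 2–3 independent experiments with triplicate wells, % of vehicle-treated cells; toxic if viability fell >10% at 10 μM.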

In series [5] the target is T1, GATA4/NKX2-5 (Mus musculus). The experiment in a line: Enhancement of mouse GATA4/mouse NKX2-5 protein-protein interaction expressed in Chlorocebus aethiops COS1 cells harboring 3xHA reporter gene assessed as transcriptional synergy at 10 uM after 24 hrs by luciferase reporter gene assay relative to control. A digest of the protocol:
as §2

In series [6] the target is Homeobox protein Nkx-2.5 (Mus musculus) (UniProt P42582). Description: Enhancement of mouse NKX2-5 expressed in Chlorocebus aethiops COS1 cells harboring 3xHA reporter gene assessed as protein-induced transcriptional activity at 10 uM after 24 hrs by luciferase reporter gene assay relative to control. A digest of the protocol:
as §1

The target of series [7] is Transcription factor GATA-4 (Mus musculus) (UniProt Q08369). Description: Enhancement of mouse GATA4 expressed in Chlorocebus aethiops COS1 cells harboring NP-112 reporter gene assessed as BNP promoter-driven transcriptional activity at 10 uM after 24 hrs by luciferase reporter gene assay relative to control. In outline:
(§3)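 GATA reporter assay: COS-1 cells (14 000/well, overnight) transfected 6 h serum/antibiotic-free with NP-112 reporter (tandem GATA sites plus rat BNP minimal promoter, 100 ng/well) and pMT2-GATA4 (25 ng/well), Fugene 6 1:3. Treated 24 h with compound or 0.1% DMSO. Luminescence read; triplicates, Grubbs outliers removed, % of control.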

The target in series [8] is T2, GATA4/NKX2-5 (Rattus norvegicus) (UniProt P46152+O35767). Description: Modulation of GATA4/NKX2-5 protein-protein interaction in neonatal Wistar rat cardiomyocytes harboring -534/+4 bp rat BNP proximal promoter assessed as increase in BNP-promoter driven activity at 10 to 30 preincubated for 1 hr followed by hypertrophic agonist endothelin-1 and measured after 24 hrs by luminescence method. A digest of the protocol:
(§4)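 Neonatal ventricular myocytes from 2–3-day-old Wistar rats, 50 000/well, cultured 18–20 h in DMEM/F12 with 10% FBS. Transfected 24 h in serum-free CSFM with pGL3-BNP (−534/+4 promoter, 100 ng/well), Fugene 6 1:3. Compound or 0.1% DMSO added in CSFM, endothelin-1 1 h later, luminescence after 24 h. Mean + SD, n = 3; ANOVA with Tukey or Games–Howell.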

Series [9] deals with COS-1. Description: Cytotoxicity against Chlorocebus aethiops COS1 cells assessed as reduction in cell viability at 10 uM after 24 hrs by CellTiter-Glo Luminescent Cell Viability assay relative to control. The note with it: cos-1, 24 h. In outline:
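Intracellular ATP read-out (CellTiter-Glo) in COS-1 cells plated and treated as for MTT, 24 h exposure, doxorubicin as positive control. Plates equilibrated 30 min at room temperature, washed with PBS, reagent added, mixed 2 min, 15 min at room temperature, then luminescence. Mean + SEM of three independent experiments, % of vehicle-treated cells.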
Background: Cellular ATP, detected with luciferase, serves as a proxy for viable cell number.

The target of series [10] is Transcription factor GATA-4 (Mus musculus) (UniProt Q08369). Description: Inhibition of mouse GATA4 expressed in Chlorocebus aethiops COS1 cells harboring NP-112 reporter gene assessed as BNP promoter-driven transcriptional activity at 10 uM after 24 hrs by luciferase reporter gene assay relative to control. Further details: scale not given: the % may be the effect or the level left. In outline: as §3

For series [11], the target named is T2, GATA4/NKX2-5 (Rattus norvegicus). The experiment in a line: Modulation of GATA4/NKX2-5 protein-protein interaction in neonatal Wistar rat cardiomyocytes harboring -534/+4 bp rat BNP proximal promoter assessed as reduction in BNP-promoter driven activity at 10 to 30 preincubated for 1 hr followed by hypertrophic agonist endothelin-1 and measured after 24 hrs by luminescence method. A digest of the protocol: as §4

The target is the same in series [12]. The experiment in a line: Modulation of GATA4/NKX2-5 protein-protein interaction in neonatal Wistar rat cardiomyocytes harboring -534/+4 bp rat BNP proximal promoter assessed as reduction in hypertrophic response at 30 preincubated for 1 hr followed by hypertrophic agonist endothelin-1 and measured after 24 hrs by luminescence method. In outline:
as §4

The target of series [13] is Transcription factor GATA-4 (Mus musculus) (UniProt Q08369). Description: Modulation of mouse GATA4 expressed in Chlorocebus aethiops COS1 cells harboring NP-112 reporter gene assessed as BNP promoter-driven transcriptional activity at 10 uM after 24 hrs by luciferase reporter gene assay relative to control. In outline:
as §3

Series [14] deals with T1, GATA4/NKX2-5 (Mus musculus). The experiment in a line: Modulation of mouse GATA4/mouse NKX2-5 protein-protein interaction expressed in Chlorocebus aethiops COS1 cells harboring 3xHA reporter gene assessed as transcriptional synergy at 10 uM after 24 hrs by luciferase reporter gene assay relative to control. A digest of the protocol: as §2
For series [15], the target named is Homeobox protein Nkx-2.5 (Mus musculus) (UniProt P42582). Description: Modulation of mouse NKX2-5 expressed in Chlorocebus aethiops COS1 cells harboring 3xHA reporter gene assessed as protein-induced transcriptional activity at 10 uM after 24 hrs by luciferase reporter gene assay relative to control. In outline:
as §1

Chain of Transcription factor GATA-4 (Mus musculus) (Q08369 whole entry): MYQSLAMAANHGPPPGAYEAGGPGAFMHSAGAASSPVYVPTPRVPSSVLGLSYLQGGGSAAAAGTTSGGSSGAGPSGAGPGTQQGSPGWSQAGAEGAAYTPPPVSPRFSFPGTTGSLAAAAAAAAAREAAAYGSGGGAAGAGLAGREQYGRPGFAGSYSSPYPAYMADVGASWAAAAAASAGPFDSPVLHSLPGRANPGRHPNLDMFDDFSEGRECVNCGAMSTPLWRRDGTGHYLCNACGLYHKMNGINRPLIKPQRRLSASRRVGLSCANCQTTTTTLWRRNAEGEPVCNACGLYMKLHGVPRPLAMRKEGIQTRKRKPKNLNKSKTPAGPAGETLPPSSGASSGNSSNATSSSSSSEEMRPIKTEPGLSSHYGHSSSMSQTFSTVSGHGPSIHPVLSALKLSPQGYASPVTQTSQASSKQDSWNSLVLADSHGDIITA
Chain of Homeobox protein Nkx-2.5 (Mus musculus) (P42582 whole entry): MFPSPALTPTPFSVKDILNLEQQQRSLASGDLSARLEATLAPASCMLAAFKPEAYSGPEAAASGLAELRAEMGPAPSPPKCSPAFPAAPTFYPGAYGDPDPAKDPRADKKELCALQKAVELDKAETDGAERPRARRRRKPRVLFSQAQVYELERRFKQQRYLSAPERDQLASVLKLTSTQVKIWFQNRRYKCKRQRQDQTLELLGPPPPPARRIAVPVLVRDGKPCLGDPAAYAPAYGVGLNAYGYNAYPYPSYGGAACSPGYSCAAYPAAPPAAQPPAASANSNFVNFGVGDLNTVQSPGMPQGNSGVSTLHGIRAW

Regarding `CCN(CC)c1ccc(NC(=O)c2c(C)noc2-c2ccccc2)cc1`, the Activity in [1] is 29%; in series [2] it was 29%; in series [3], less than 8%; in [4], greater than 10%.
As to `Cc1onc(-c2ccccc2)c1C(=O)N(C1=NC(C)CS1)c1ccc(Cl)cc1` (configuration not stated), the Activity in [5] is 170%; in [6] it was 110%; in [7], 220%; in series [3], less than 8%; in series [9], “Non-Toxic”. The result in series [8] was Active.
With `CCN(c1ccc(NC(=O)c2cnsc2)cc1)C(C)C`, the values for the Activity in series [1], in [2] and in series [10] were 11%, 12% and 20%, respectively. Also, the result in [11] and in [12] was Active.
For the compound `CCN(c1ccc(NC(=O)c2c(C)noc2-c2ccccc2)cc1)C(C)C`, the Activity in series [1] was 31%; in [2], 25%; in series [10] it was 41%; in series [3] it was less than 8%; in series [4], greater than 10%.
Regarding `COc1ccc(-c2cc(NC(=O)c3ccc(C(C)(C)C)cc3)n[nH]2)cc1`, the Activity in series [10] is 40%; in [3], less than 8%; in series [9], “Non-Toxic”.
Consider `CCN(CC)c1ccc(NC(=O)c2cnc3ncccn23)cc1`, for which the Activity was 140% in series [5], 120% in series [6], 130% in [7] and less than 8% in [3].
In the case of `CCN(CC)c1ccc(NC(=O)c2cnsc2)cc1`, the Activity in series [1] is 16%; in series [13], 48%; in [2], 27%; in [3], less than 8%; in series [9], “Non-Toxic”.
`CC(=O)COC(=O)c1ccc(OCc2c(-c3ccccc3)noc2C)cc1`: the Activity is 37% in series [14]; 41% in series [15]; 44% in series [10]; less than 8% in series [3]; greater than 10% in series [4].
As to `CCN(CC)c1ccc(NC(=O)c2c(C)noc2-c2snnc2C)cc1`, the Activity in series [1] was 21%; in series [13] it was 68%; in series [2], 24%; in series [3], less than 8%; in series [4], greater than 10%. The result in series [8] was Active.
For `CCN(CC)c1ccc(NC(=O)c2csc(C)c2-c2ccccc2)cc1`, the Activity was 33% in series [14]; 39% in [15]; 58% in series [13]; less than 8% in series [3]; “Non-Toxic” in [4].
Regarding `CC(=O)N(Cc1ccc(N(C)C)cc1)c1c(-c2ccccc2)noc1C`, the Activity in series [2] was 28%; in series [10] it was 47%; in series [3], less than 8%; in series [4] it was greater than 10%.
On to `CCC(=O)N(Cc1ccc(N(CC)CC)cc1)c1c(-c2ccccc2)noc1C`, for which the Activity in series [1] is 34%; in series [2] it was 22%; in [10], 43%; in [3], less than 8%; in series [4], greater than 10%; in [9], greater than 10%.
As for `Cc1onc(-c2ccccc2)c1COc1ccc(C(=O)OCCC#N)cc1`, the Activity in [1] is 29%; in series [2], 26%; in [10], 41%; in series [3], less than 8%; in [4], greater than 10%; in series [9], greater than 10%.
Consider `CCN(CC)c1ccc(NC(=O)c2c(-c3ccccc3)noc2C)cc1`, for which the Activity in [14] is 50%; in series [15], 49%; in [13], 62%; in series [3], less than 8%; in [9] it was greater than 10%.
As for `CCN(CC)c1ccc(NC(=O)c2cc(C)oc2-c2ccccc2)cc1`, the Activity was 35% in [14]; 37% in series [15]; 49% in [13]; less than 8% in [3]; greater than 10% in [4].
As to `CCN(CC)c1ccc(NC(=O)c2c(-c3cccc([N+](=O)[O-])c3)noc2C)cc1`, the Activity in series [14] is 65%; in [3], less than 8%; in [4], “Non-Toxic”.
